# APJ antag: antagonists of human apelin receptor APJ, primary screen, CHO-K1 cells, beta-arrestin complementation, luminescence. P35414. inhibition, % at 20 µM. 0.32% of 330,000 active. AID 2521, 2010;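 active = inhibition above about 40% at 20 µM, limit read from the data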;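 note: cells challenged with 10 nM apelin-13 agonist together with compound; plate controls were apelin-13 plus DMSO wells for no effect and DMSO wells lacking apelin-13 for full effect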
# m5-HT2A agonist: mouse Htr2a agonists via beta-arrestin recruitment, primary screen, cell-based, luminescence. 5-hydroxytryptamine receptor 2A (Mus musculus), P35363. CHO-K1 mHTR2A beta-arrestin complementation; percent of 30 µM serotonin response. activation, % at 7.6 µM. 0.66% of 360,000 active;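 active = activation above a run cutoff, the mean activation of all tested compounds plus 3 SD, cut at about 14% in these data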;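 note: 0% = plate median of compound wells and 100% = 30 µM serotonin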
# CXCR6 block: CXCR6 receptor inhibitors, primary screen, cell-based, beta-arrestin, luminescence, CHO-K1 PathHunter, 1536-well. C-X-C chemokine receptor type 6 (Homo sapiens), O00574. inhibition, % at 20 µM. AID 602244, 2012. 0.36% of 360,000 active; in the data active = inhibition above about 34%, passing the limit was not always enough;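 note: antagonist mode with CXCL16 agonist at 10 nM final; 0% = 10 nM CXCL16 with DMSO and 100% = unstimulated wells without agonist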
# Target sequence (O00574 whole entry, looked up): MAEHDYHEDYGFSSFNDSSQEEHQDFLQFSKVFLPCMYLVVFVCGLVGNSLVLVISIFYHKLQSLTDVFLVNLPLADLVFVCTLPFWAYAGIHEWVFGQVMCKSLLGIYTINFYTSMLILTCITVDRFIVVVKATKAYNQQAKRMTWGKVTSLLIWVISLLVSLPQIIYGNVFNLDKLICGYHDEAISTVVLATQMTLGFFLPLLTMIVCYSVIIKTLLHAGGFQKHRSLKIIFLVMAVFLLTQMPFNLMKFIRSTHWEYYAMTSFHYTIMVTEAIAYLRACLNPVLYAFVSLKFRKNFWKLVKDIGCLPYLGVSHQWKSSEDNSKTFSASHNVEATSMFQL
# EBI2 block: EBI2 receptor antagonists, beta-arrestin recruitment, primary screen, cell-based, luminescence, 7a,25-OHC stimulation, uHTS; G-protein coupled receptor 183 (Homo sapiens), P32249; 7a,25-OHC stimulated; inhibition, % at 5 µM; 0.81% of 360,000 active; AID 651636, 2012; in the data active = inhibition above about 38%;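 note: enzyme fragment complementation signal reports receptor beta-arrestin coupling in cells; 0% = agonist plus DMSO wells and 100% = wells without agonist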
# Target sequence (P32249 whole entry, looked up, the tested form may be a part): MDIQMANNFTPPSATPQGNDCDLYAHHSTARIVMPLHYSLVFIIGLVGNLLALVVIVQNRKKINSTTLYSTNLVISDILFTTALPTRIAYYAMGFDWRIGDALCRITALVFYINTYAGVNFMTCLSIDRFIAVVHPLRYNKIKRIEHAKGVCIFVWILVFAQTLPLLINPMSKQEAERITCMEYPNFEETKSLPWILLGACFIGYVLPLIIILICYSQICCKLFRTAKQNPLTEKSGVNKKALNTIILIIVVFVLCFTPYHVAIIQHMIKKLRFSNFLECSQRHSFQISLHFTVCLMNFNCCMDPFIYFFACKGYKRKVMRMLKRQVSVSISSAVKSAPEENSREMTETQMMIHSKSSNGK
# CCR6 antagonist: CCR6 receptor antagonists, primary screen, cell-based, CHO-K1, luminescence, beta-arrestin, uHTS; C-C chemokine receptor type 6 (Homo sapiens), P51684; CHO-K1 CCR6 PathHunter beta-arrestin, CCL20-stimulated; inhibition, % at 20 µM; 0.49% of 340,000 active; AID 493098, 2011;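 active = compounds whose inhibition of the agonist-driven luminescence signal at 20 µM reaches about 50%, limit read from the data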;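 note: cells stimulated with CCL20 at 14 nM final; plate controls were DMSO with CCL20 for no effect and DMSO without agonist for full effect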
# APJ ag: agonists of human apelin receptor APJ, primary screen, CHO-K1 cells, PathHunter beta-arrestin, luminescence; AID 2520, 2010; 0.11% of 330,000 active; P35414; activation, % at 20 µM; 0% DMSO wells, 100% apelin;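 active = activation more than six SD over the plate average, tested at 20 µM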;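 note: 0% = DMSO alone and 100% = apelin-13 at 10 nM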
#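 Test system: CHO-K1 APJ beta-arrestin complementation cell line. Amount: cell density 1000 per well. Controls: DMSO negative, 10 nM Apelin-13 positive. Signal: luminescent beta-gal fragment complementation, chemiluminescent substrate. Read-out basis: agonist-driven arrestin binding to APJ. Timing: compound stimulation 90 min at 25 °C, detection 60 min.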
# APJ antag conf: APJ antagonists blocking beta-arrestin recruitment, confirmation, cell-based, luminescence, single concentration, uHTS hits; shares compounds with APJ antag; antagonist mode; inhibition, % at 20 µM; 66% of 950 active; AID 2766, 2010; in the data active = inhibition above about 50%
# CXCR6 confirm: CXCR6 receptor antagonists, confirmation, cell-based, single concentration, beta-arrestin, luminescence | shares compounds with CXCR6 block | CHO-K1 CXCR6 PathHunter beta-arrestin | inhibition, % at 20 µM | 65% of 700 active | AID 602409, 2012;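 active = mean inhibition over four retests above 40%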;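 note: receptor stimulated with 10 nM CXCL16 agonist; beta-galactosidase fragment complementation upon beta-arrestin recruitment to receptor; plate controls were CXCL16 plus DMSO for no effect and DMSO without CXCL16 for full effect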
# OPRM1 ag: OPRM1 agonists via beta-arrestin recruitment, confirmation, counter-screen for mouse HTR2A agonist project, cell-based, luminescence, single concentration; activation, % at 9.3 µM; AID 624380, 2012; shares compounds with m5-HT2A agonist; U2OS OPRM1 beta-arrestin PathHunter; DMSO 0%, DAMGO 9.3 µM 100%; 5.3% of 2,300 active;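 active = mean activation above the mean of DMSO-only wells plus 3 SD, cut at about 0.5% in these data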
# HTR2A ag conf: mouse HTR2A agonists, beta-arrestin recruitment, confirmation, cell-based, luminescence, CHO-K1 PathHunter, triplicate | shares compounds with m5-HT2A agonist | DMSO 0%, 30 µM serotonin 100% | activation, % at 7.6 µM | 19% of 2,300 active;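 active = mean activation across triplicates above the hit threshold derived in the original primary screen, cut at about 15% in these data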
# EBI2 conf: EBI2 antagonist hit retest, beta-arrestin, confirmation, cell-based, single concentration, luminescence, 7a,25-OHC stimulation | shares compounds with EBI2 block | 7a,25-OHC antagonism | inhibition, % at 5 µM | 29% of 2,400 active | AID 651997, 2013;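 active = inhibition of at least 50%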
# EBI2 agonist: EBI2 agonist activity of antagonist hits, confirmation, counter-screen for EBI2 antagonist project, cell-based, single concentration, agonist mode, luminescence. shares compounds with EBI2 block. EBI2-expressing cells, 60 min; 0% vehicle, 100% 7α,25-dihydroxycholesterol control. activation, % at 5 µM. 2,400 tested, under 10 active. AID 652000, 2013;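 active = activation of at least 50%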
# bGal cs: E. coli beta-galactosidase enzyme inhibition, confirmation, counter-screen for EBI2 antagonist project, biochemical, luminescence, single concentration | purified beta-galactosidase, luminescent Galacton Star, 15 min | shares compounds with EBI2 block | 1% of 2,400 active | AID 652176, 2013 | inhibition, % at 5 µM;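 active = replicate-average signal at least 3 plate SD below neutral wells, shown as high inhibition, flagging enzyme-inhibiting false positives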;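 note: 0% = DMSO wells with enzyme and 100% = wells lacking enzyme; higher means stronger loss of beta-gal luminescence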
# * marks the source's active call; other numbers are inactive results; / = no result shown. Sampled rows, rich in hits. Any-hit rate of the full collection: about 2.1%.
SMILES,APJ antag,m5-HT2A agonist,CXCR6 block,EBI2 block,CCR6 antagonist,APJ ag,OPRM1 ag,HTR2A ag conf,others
O=C(NC(Cc1ccccc1)C(=O)N1CCC2(CC1)OCCO2)C1CCCCC1 (stereo unspecified),6,-5,8,-6,6,-4,/,/,
CCc1ccc(CNCCc2c[nH]c3ccccc23)cc1,3,16*,-5,-8,-14,-1,0,9,
CCOc1ccccc1CNCCc1ccc2c(c1)OCO2,-2,53*,10,-12,17,-2,0,25*,
COc1cc(C(=O)N/N=C/C23CC[C@@H](O)CC2(O)CC[C@@H]2[C@@H]3CCC3(C)C(C4=CC(=O)OC4)CCC23O)ccc1O (stereo partly specified),-10,15*,-4,3,8,-3,0,-3,
COc1ccc(C2=NCC(=S)Nc3ccc(Cl)cc32)cc1Cl,7,2,9,-4,9,-2,/,/,
CCOC(=O)c1c(C)n(C(C)C)c2ccc(OC(=O)c3ccc(N4C(=O)CCC4=O)cc3)cc12,14,16*,4,-7,9,3,0,3,
O=C(c1cc(C(=O)NCc2ccccc2)c(=O)n(Cc2ccccc2)c1)c1cc(Br)ccc1O,4,5,-8,21,27,1,/,/,
O=[N+]([O-])c1ccc(N2CCNCC2)cc1N1CCCCC1,4,8,-6,-3,13,-3,/,/,
CCn1c(O)c(N=Nc2ccc(S(=O)(=O)N3CCOCC3)cc2)c(=O)n(CC)c1=S,56*,0,23,18,29,-5,/,/,APJ antag conf=55*
CCCN1CCC[C@@H](c2cccc(O)c2)C1,-7,23*,-1,-5,7,-2,0,64*,
O=[N+]([O-])c1ccc(N2CCCNCC2)c2ncccc12,-54,38*,-3,-4,-1,9,-1,22*,
CCCCc1ccc2[nH]cc(CCN)c2c1,-26,26*,-8,-14,-11,9,0,50*,
Nc1c(C(=O)OCc2ccccc2)c2nc3ccccc3nc2n1Cc1cccs1,63*,-8,33,50*,0,-11,/,/,APJ antag conf=-11;EBI2 conf=12;EBI2 agonist=-1;bGal cs=-11
O=C(Oc1ccc([N+](=O)[O-])cc1)N1CCC(N2CCCCC2)CC1,10,-1,-12,1,2,-1,/,/,
COc1ccc(N2C(=O)/C(=C/c3ccc(C)o3)C(=O)NC2=S)c(OC)c1,23,23*,7,0,11,-1,-1,-4,
COC(=O)C1=C(C(=O)OC)C2OC1c1cc3ccccc3cc12,/,-9,85*,31,109*,/,/,/,CXCR6 confirm=91*
CCOc1ccc2nc(N=Nc3c(O)[nH]c(=O)[nH]c3=O)sc2c1,34,-6,18,-8,35,-9,/,/,
CCCN(CCC)C1CCc2ccc(O)cc2C1 (stereo unspecified),-5,60*,10,0,14,-3,0,179*,
O=C(c1c[nH]cc1-c1ccccc1)c1cccc2ccccc12,10,20*,0,2,11,-3,0,6,
CC1=C(O)C(=O)C=C2C1=CC=C1C2(C)CCC2(C)C3CC(C)(C(=O)O)CCC3(C)CCC12C (stereo unspecified),/,-7,64*,-33,/,/,/,/,CXCR6 confirm=53*
N#Cc1c(/N=C/c2ccc(O)cc2O)sc2c1C1CCN2CC1,42*,1,8,-9,39,-7,/,/,APJ antag conf=36
c1ccc(C2(N3CCCCC3)CCCCC2)cc1,8,1,2,3,1,-4,/,/,
COc1ccccc1OCC(=O)N1CCN(Cc2ccc3c(c2)OCO3)CC1,11,1,-1,0,4,0,/,/,
CCOC(=O)N(CC)c1ccc(C(O)(C(=O)OCC)C(F)(F)F)cc1 (stereo unspecified),7,2,-4,-15,-8,-2,/,/,
CC1CCCN(CC(=O)c2ccc(Cl)c(Cl)c2)C1 (stereo unspecified),122*,-3,66*,16,101*,-15,/,/,APJ antag conf=158*
SMILES,APJ antag,m5-HT2A agonist,CXCR6 block,EBI2 block,CCR6 antagonist,APJ ag,OPRM1 ag,HTR2A ag conf,others
O=C(COc1ccccc1)N1CCN(CC2CC3C=CC2C3)CC1 (stereo unspecified),6,1,-8,42,5,-2,/,/,
CC(NCc1ccccc1C(F)(F)F)C(O)c1ccccc1 (stereo unspecified),-8,-4,-10,-2,4,-3,/,/,
Cc1ccc(O)c(C(=O)c2cc(C(=O)NCc3ccccc3)c(=O)n(Cc3ccccc3)c2)c1,6,-6,12,42*,-2,-5,/,/,EBI2 conf=16;EBI2 agonist=0;bGal cs=3
O=C(Cc1ccc(Br)cc1)N1CCN(Cc2ccccc2)CC1,14,21*,-5,17,1,-3,-1,4,
COC(=O)C1=C(c2ccc3ccccc3c2)C[C@@H]2CC[C@H]1N2C(=O)NC(C)C,5,-9,-3,5,3,-4,/,/,
Cn1cc(C=C2C(=O)NC(=O)NC2=O)c2ccccc21,7,4,4,-41,9,-1,/,/,

# Compound activity from PubChem BioAssay.
